In brackets after ≈: the same amount, converted by molar mass.
Legend:
Format in all cases: functional
[1] = tested on: Candida albicans; test: Antifungal activity against Candida albicans ATCC Y0109 after 24 hrs by micro-broth dilution method; settings: ATCC Y0109, 24 h
Procedure, shortened: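 ATCC quality-control strain, tested in every assay. NCCLS M27-A2 broth microdilution. Compounds were dissolved in DMSO, serially diluted in growth medium, inoculated and incubated at 35 °C, with growth read at 24 h. MIC80 is the first well with about 80% growth reduction relative to the drug-free control. Each test was run three times and the mean of replicates taken.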

[2] = tested on: Trichophyton rubrum; test: Antifungal activity against Trichophyton rubrum clinical isolate by micro-broth dilution method
Procedure, shortened: (§1)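 Clinical isolate. MIC by broth microdilution following the NCCLS M27-A2 reference method for yeasts. Compounds were dissolved in DMSO, serially diluted in growth medium, inoculated and incubated at 35 °C. MIC80 is the first well with about 80% less growth than the drug-free well. Each test was run three times and the mean of replicates reported.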

[3] = tested on: Candida tropicalis; test: Antifungal activity against Candida tropicalis clinical isolate by micro-broth dilution method; procedure, shortened: as §1
[4] = tested on: Aspergillus fumigatus; test: Antifungal activity against Aspergillus fumigatus clinical isolate by micro-broth dilution method; procedure, shortened: as §1
[5] = tested on: Nannizzia gypsea; test: Antifungal activity against Microsporum gypseum clinical isolate by micro-broth dilution method; procedure, shortened: as §1
[6] = Antifungal activity against Fonsecaea compacta clinical isolate by micro-broth dilution method; procedure, shortened: as §1
[7] = tested on: Cryptococcus neoformans; test: Antifungal activity against Cryptococcus neoformans ATCC BLS108 after 72 hrs by micro-broth dilution method; settings: ATCC BLS108, 72 h
Procedure, shortened: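 Quality-control ATCC strain included in each assay. Microbroth dilution per NCCLS M27-A2. DMSO-dissolved compounds were serially diluted in growth medium, inoculated and held at 35 °C, with MIC read at 72 h. MIC80 is the first well showing about 80% growth reduction versus the drug-free well. Tests were done in triplicate and the mean reported.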

[8] = tested on: Candida parapsilosis; test: Antifungal activity against Candida parapsilosis clinical isolate by micro-broth dilution method; settings: Lodderomyces parapsilosis; procedure, shortened: as §1

| Structure (SMILES) | MIC80 [1] [µg/mL] | MIC80 [2] [µg/mL] | MIC80 [3] [µg/mL] | MIC80 [4] [µg/mL] | MIC80 [5] [µg/mL] | MIC80 [6] [µg/mL] | MIC80 [7] [µg/mL] | MIC80 [8] [µg/mL] |
| --- | --- | --- | --- | --- | --- | --- | --- | --- |
| CCC(C)n1ncn(-c2ccc(N3CCN(c4ccc(OCC5COC(Cn6cncn6)(c6ccc(Cl)cc6Cl)O5)cc4)CC3)cc2)c1=O (stereo not drawn) [ITRACONAZOLE] | 1 (≈ 1.42 µM) | 0.0156 (≈ 0.0221 µM) | 0.25 (≈ 0.354 µM) | 1 (≈ 1.42 µM) | 0.0156 (≈ 0.0221 µM) | 0.25 (≈ 0.354 µM) | 1 (≈ 1.42 µM) | 0.25 (≈ 0.354 µM) |
| CC(C)C(=O)Nc1ccc(N2CCN(CC(O)(Cn3cncn3)c3ccc(F)cc3F)CC2)c(C(F)(F)F)c1 (stereo not drawn) | 0.25 (≈ 0.452 µM) | 1 (≈ 1.81 µM) | 1 (≈ 1.81 µM) | 64 (≈ 116 µM) | 1 (≈ 1.81 µM) | 4 (≈ 7.24 µM) | 1 (≈ 1.81 µM) | 0.25 (≈ 0.452 µM) |
| Cc1ccc(/C=C/C(=O)Nc2ccc(N3CCN(CC(O)(Cn4cncn4)c4ccc(F)cc4F)CC3)c(C(F)(F)F)c2)cc1 (stereo not drawn) | 0.25 (≈ 0.399 µM) |  |  | 4 (≈ 6.38 µM) |  |  | 1 (≈ 1.6 µM) |  |
| CCC(=O)Nc1ccc(N2CCN(CC(O)(Cn3cncn3)c3ccc(F)cc3F)CC2)c(C(F)(F)F)c1 (stereo not drawn) | 0.25 (≈ 0.464 µM) | 1 (≈ 1.86 µM) | 0.25 (≈ 0.464 µM) | 16 (≈ 29.7 µM) | 1 (≈ 1.86 µM) | 4 (≈ 7.43 µM) | 1 (≈ 1.86 µM) | 1 (≈ 1.86 µM) |
| CC(=O)Nc1ccc(N2CCN(CC(O)(Cn3cncn3)c3ccc(F)cc3F)CC2)c(C(F)(F)F)c1 (stereo not drawn) | 0.0625 (≈ 0.119 µM) | 1 (≈ 1.91 µM) | 0.25 (≈ 0.477 µM) | > 64 | 1 (≈ 1.91 µM) | 1 (≈ 1.91 µM) | 0.25 (≈ 0.477 µM) | 0.25 (≈ 0.477 µM) |
| O=C(/C=C/c1ccc(F)cc1)Nc1ccc(N2CCN(CC(O)(Cn3cncn3)c3ccc(F)cc3F)CC2)c(C(F)(F)F)c1 (stereo not drawn) | 0.0156 (≈ 0.0247 µM) |  |  | 4 (≈ 6.34 µM) |  |  | 0.25 (≈ 0.396 µM) |  |
| O=C(Nc1ccc(N2CCN(CC(O)(Cn3cncn3)c3ccc(F)cc3F)CC2)c(C(F)(F)F)c1)c1cccnc1 (stereo not drawn) | 0.0625 (≈ 0.106 µM) |  |  | 4 (≈ 6.81 µM) |  |  | 0.25 (≈ 0.425 µM) |  |
| C[C@@H](c1ncncc1F)[C@](O)(Cn1cncn1)c1ccc(F)cc1F [VORICONAZOLE] | 0.0156 (≈ 0.0447 µM) | 0.0039 (≈ 0.0112 µM) | 0.25 (≈ 0.716 µM) | 1 (≈ 2.86 µM) | 0.0039 (≈ 0.0112 µM) | 0.0156 (≈ 0.0447 µM) | 0.0156 (≈ 0.0447 µM) | 1 (≈ 2.86 µM) |
| COc1ccc(/C=C/C(=O)Nc2ccc(N3CCN(CC(O)(Cn4cncn4)c4ccc(F)cc4F)CC3)c(C(F)(F)F)c2)cc1OC (stereo not drawn) | 1 (≈ 1.49 µM) |  |  | 4 (≈ 5.95 µM) |  |  | 1 (≈ 1.49 µM) |  |
| O=C(/C=C/c1ccco1)Nc1ccc(N2CCN(CC(O)(Cn3cncn3)c3ccc(F)cc3F)CC2)c(C(F)(F)F)c1 (stereo not drawn) | 0.25 (≈ 0.415 µM) |  |  | 4 (≈ 6.64 µM) |  |  | 0.25 (≈ 0.415 µM) |  |
| O=C(/C=C/c1ccc(Cl)cc1)Nc1ccc(N2CCN(CC(O)(Cn3cncn3)c3ccc(F)cc3F)CC2)c(C(F)(F)F)c1 (stereo not drawn) | 1 (≈ 1.55 µM) |  |  | 1 (≈ 1.55 µM) |  |  | 0.25 (≈ 0.386 µM) |  |
| CCCC(=O)Nc1ccc(N2CCN(CC(O)(Cn3cncn3)c3ccc(F)cc3F)CC2)c(C(F)(F)F)c1 (stereo not drawn) | 1 (≈ 1.81 µM) | 4 (≈ 7.24 µM) | 1 (≈ 1.81 µM) | > 64 | 1 (≈ 1.81 µM) | 4 (≈ 7.24 µM) | 1 (≈ 1.81 µM) | 0.25 (≈ 0.452 µM) |
| O=C(/C=C/c1cccc([N+](=O)[O-])c1)Nc1ccc(N2CCN(CC(O)(Cn3cncn3)c3ccc(F)cc3F)CC2)c(C(F)(F)F)c1 (stereo not drawn) | 0.25 (≈ 0.38 µM) |  |  | 4 (≈ 6.08 µM) |  |  | 0.0625 (≈ 0.095 µM) |  |
| O=C(Nc1ccc(N2CCN(CC(O)(Cn3cncn3)c3ccc(F)cc3F)CC2)c(C(F)(F)F)c1)c1ccc(Cl)cc1 (stereo not drawn) | 4 (≈ 6.44 µM) | 4 (≈ 6.44 µM) | 1 (≈ 1.61 µM) | 4 (≈ 6.44 µM) | 0.25 (≈ 0.403 µM) | 4 (≈ 6.44 µM) | > 64 | 0.25 (≈ 0.403 µM) |
| O=C(/C=C/c1ccc(Cl)c(Cl)c1)Nc1ccc(N2CCN(CC(O)(Cn3cncn3)c3ccc(F)cc3F)CC2)c(C(F)(F)F)c1 (stereo not drawn) | 0.25 (≈ 0.367 µM) |  |  | 4 (≈ 5.87 µM) |  |  | 0.25 (≈ 0.367 µM) |  |
| CCCCCCC(=O)Nc1ccc(N2CCN(CC(O)(Cn3cncn3)c3ccc(F)cc3F)CC2)c(C(F)(F)F)c1 (stereo not drawn) | 1 (≈ 1.68 µM) | 4 (≈ 6.73 µM) | 4 (≈ 6.73 µM) | > 64 | 4 (≈ 6.73 µM) | 16 (≈ 26.9 µM) | 1 (≈ 1.68 µM) | 4 (≈ 6.73 µM) |
